Screening results as filed in PubChem BioAssay.
Rows were chosen to be rich in hits. Some 2.1% of all compounds tested hit in one or more screens of this group.
EWS-Fli inh: EWS/Fli transcriptional activity inhibition. A673 NR0B1-luciferase reporter, viability-normalised. inhibition, % at 12.6 µM. 0.67% of 350,000 active. AID 651661;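 active = mean inhibition of at least 50% after viability correction, with every replicate also passing that limit; inconclusive = mean reaches 50% but only one of two replicates passes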;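 also: firefly luciferase signal divided by Alamar Blue viability fluorescence both relative to DMSO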
Shn3 inh set2: Schnurri-3 reporter inhibition in Clone20 osteoblasts. AID 588674. inhibition, % at 12.5 µM. Clone20 osteoblast Shn3 3'UTR firefly luciferase, 24 h. 0.52% of 360,000 active;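 active = mean inhibition of at least 75% with every replicate also reaching 75%; inconclusive = mean inhibition at least 75% but some replicate below; inactive = mean inhibition below 75%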;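 also: 0% = median of neutral control wells and 100% = pilot-screen positive control compound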
LMP1 NFkB inh: Epstein-Barr LMP1 NF-kappaB reporter inhibition. inhibition, % at 12.5 µM. LMP1-induced NF-kappaB luciferase reporter cells, luminescence. 0.69% of 350,000 active; in the data active = inhibition above about 41%; inconclusive = no clear call, values can overlap the other calls;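 also: 0% = neutral control wells and 100% = reference inhibitor control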
PAX8 inh HTS: inhibitors of PAX8 transcriptional activity in RMG-I cells; RMG-I TPO-luciferase reporter, SteadyGlo, 24 h; inhibition, % at 12.6 µM; 1.2% of 360,000 active; AID 652154;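 active = mean replicate inhibition at least 60% with every replicate also reaching 60%; inconclusive = only one of the two criteria is met; inactive = mean below 60% and not all replicates reaching 60%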;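 also: luciferase light reporting Pax8 driven TPO promoter activity; plate controls were median of neutral control wells for no effect and mitoxantrone controls for full effect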
FN deposition inh: fibronectin deposition inhibition | AH1F fibroblasts, Alexa488-fibronectin deposition fluorescence, overnight | inhibition, % at 12.6 µM | 0.086% of 350,000 active | AID 743247;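 active = mean inhibition across replicates of 30% or more, regardless of how many single replicates reach that level; inconclusive = mean under 30% yet at least half of replicates reach 30%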;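 also: positive control wells lacked labelled fibronectin entirely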
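Measured by – fluorescence 485/525 nm · System – AH1F fibroblast monolayer, labelled fibronectin deposition · Amount – 10000 cells per well · Buffer or medium – serum-reduced DMEM (2% serum) · Doses – single dose, pinned · Also added – fluorescent fibronectin at 24 nM final · Schedule – 1 h cell attachment, overnight exposure to compound and label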
aSyn 5UTR inh: MLPCN primary screen, SNCA 5' untranslated region | alpha-synuclein 5'UTR reporter, inhibitor activity | inhibition, % (tested at 7.5 µM) | 0.82% of 300,000 active | AID 1813; in the data active = inhibition above about 60%; inconclusive = no clear call, values can overlap the other calls;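 also: H4 neuroglioblastoma cells stably carrying SNCA 5'UTR luciferase fusion; 0% = DMSO wells and 100% = positive control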
Starred values were filed as active, the others as inactive; u = inconclusive; x = not tested or not shown.

SMILES	EWS-Fli inh	Shn3 inh set2	LMP1 NFkB inh	PAX8 inh HTS	FN deposition inh	aSyn 5UTR inh
COc1ccc(-c2cn(CC[C@@H]3CC[C@@H](NC(=O)Cc4ccccn4)[C@@H](CO)O3)nn2)cc1	-8	x	x	62*	x	x
C=C1C(=O)OC2C1CCC(C)=C1C(=O)C3OC3(C)C12 (stereo unspecified)	47	98*	25	x	x	x
O=C(C1CCC1)N1CC(=O)N2[C@H](CO)[C@@H](c3ccc(C#CCc4ccccc4)cc3)[C@@H]2C1	3	x	x	-4	-11	x
O=C(NCC1CCCO1)c1ccc(NC(=O)c2ccc(Br)cc2)cc1 (stereo unspecified)	3	1	x	-2	14	-11
Cc1noc(C)c1S(=O)(=O)N(C)C[C@@H]1Oc2ccc(NC(=O)Nc3ccc(C(F)(F)F)cc3)cc2CC(=O)N([C@H](C)CO)C[C@H]1C	3	x	x	42	12	x
O=C(N/N=C/c1cccnc1)c1ccc(NC(=O)C(c2ccccc2)c2ccccc2)cc1	4	31	-9	0	3	111*
O=C(C[C@H]1CC[C@H](NC(=O)C2CCOCC2)[C@@H](CO)O1)Nc1ccc(-c2ccccc2)cc1	-8	x	x	8	x	x
CCCCc1ccc(NC(=O)C(=O)NCCN2CCN(Cc3ccc([N+](=O)[O-])cc3)CC2)cc1	24	94*	19	1	-2	37
CCCC1Oc2ccccc2C(=O)N(CC(=O)c2ccc3c(c2)OCCO3)C1=O (stereo unspecified)	-53	-42	-12	-56	-8	-55
CCC(=O)N1C[C@@H]2[C@H](c3ccccc31)[C@@H](CO)N2C(=O)Nc1ccccc1	0	x	x	1	x	x
Cc1cccc(NC(=O)/C=C/c2ccc([N+](=O)[O-])s2)c1	68*	91*	88*	73*	-8	-224
CCN(CC)c1ccc(/C=N/NC(=O)c2ccco2)cc1	x	-14	-4	-15	12	-39
CN(C)CC(=O)Nc1ccc2c(c1)[C@@H]1C[C@@H](CC(=O)NCc3cccnc3)O[C@@H](CO)[C@@H]1O2	-3	x	x	x	-18	x
COCC(=O)N(C)C[C@@H]1Oc2cc(C#CCC3CCCC3)ccc2S(=O)(=O)N([C@H](C)CO)C[C@@H]1C	2	x	x	5	x	x
Cc1noc(C)c1NC(=O)Nc1cccc2c1O[C@@H](CN(C)S(C)(=O)=O)[C@@H](C)CN([C@H](C)CO)C2=O	-5	x	x	x	x	x
COc1ccc(/C=C2/SC(=S)N(CCCC(=O)Nc3cccc(O)c3)C2=O)cc1	-3	3	5	77*	1	36
CCOC(=O)c1sc(NC(=O)CNCc2ccccn2)c(C(=O)OCC)c1C	34	48	44*	39	9	u
Cc1ccc(-n2c(=O)c3ccc(C(=O)NCc4ccco4)cc3n(Cc3ccccc3C#N)c2=O)cc1	6	9	-1	76*	2	19
O=C(C[n+]1cc(-c2ccccc2)n2c1CCCCC2)c1ccc(Cl)cc1	-15	3	-4	40	-9	-6
CN(Cc1ccccc1)C(=O)c1cccc(NC(=O)Cc2ccc([N+](=O)[O-])cc2)c1	11	88*	2	15	7	x
C[C@@H]1CCCCO[C@@H](CN(C)S(=O)(=O)c2ccccc2)[C@H](C)CN([C@H](C)CO)C(=O)c2cc(NC(=O)Nc3ccc(C(F)(F)F)cc3)ccc2O1	12	x	x	89*	-1	x
C[C@@H]1CN([C@@H](C)CO)C(=O)c2cccc(NC(=O)c3ccncc3)c2O[C@@H]1CN(C)C(=O)Nc1ccccc1	-7	x	x	-12	x	x
O=C(NC1CCCC1)C(c1ccccc1)n1c(-c2cccs2)nc2ccccc21 (stereo unspecified)	-7	x	x	-12	3	x
C[C@@H]1CCCCO[C@@H](CN(C)S(=O)(=O)c2ccc(Cl)cc2)[C@H](C)CN([C@@H](C)CO)C(=O)c2cc(NC(=O)Nc3ccc(F)cc3)ccc2O1	8	x	x	22	12	x
C[C@@H]1CC=CC[C@@H](c2ccc3c(c2)OCO3)NC(=O)[C@H](C)N(C)C(=O)c2ccccc2O1 (mixture of isomers)	x	x	x	x	5	x
CCCNC(=O)N1CC2(C1)CN(C(=O)CC1CC1)[C@@H](CO)c1[nH]c3cc(OC)ccc3c12	-1	x	x	x	x	x
COCC(=O)N(C)C[C@@H]1Oc2cc(C#CCC3CCCC3)ccc2S(=O)(=O)N([C@@H](C)CO)C[C@H]1C	9	x	x	71*	x	x
Cc1cc(C(=O)N2CCN(C(c3ccccc3)c3ccccc3)CC2)no1	x	10	-7	x	x	-16
COc1ccc(/C=N/NC(=O)c2ccc(CN3C(=O)c4cccc5cccc3c45)cc2)cc1O	36	-4	-5	21	-7	13
Nc1ccn([C@@H]2O[C@H](CO)[C@@H](O)[C@@H]2O)c(=O)n1	43	76	53*	36	-3	81*
